Assay results from ChEMBL document CHEMBL1141787, “Antifungal activity of artemisinin derivatives” (J Nat Prod, 2005).
Values after ≈ are worked out from the molar mass of the structure shown. Active and inactive are the calls of the source. No cut-off for these calls is given here.

What was measured:
Assay type in all cases: functional, organism-based
Candida albicans [1] = assay: Antifungal activity against Candida albicans ATCC 90028 at 50 ug/mL by modified NCCLS method
Summary of the method: (§1)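 Broth microdilution following a modified NCCLS method. The inoculum was a subculture diluted in its incubation broth. Compounds were dissolved in DMSO, serially diluted in normal saline and tested in duplicate, at final concentrations starting at 50 µg/mL. Amphotericin B served as positive control, with media-only blanks. Turbidity was read at 630 nm before and after incubation. Percent growth was plotted against concentration to give IC50/MIC.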

Cryptococcus neoformans [2] = assay: Antifungal activity against Cryptococcus neoformans ATCC 90113 at 50 ug/mL by modified NCCLS method; summary of the method: as §1
Cryptococcus neoformans [3] = assay: Antifungal activity against Cryptococcus neoformans ATCC 90113 by modified NCCLS method; summary of the method: as §1
Candida albicans [4] = assay: Antifungal activity against Candida albicans ATCC 90028 by modified NCCLS method; summary of the method: as §1

SMILES	Activity (Candida albicans [1])	Activity (Cryptococcus neoformans [2])	IC50 (Cryptococcus neoformans [3])	IC50 (Candida albicans [4])	MIC (Cryptococcus neoformans [3])	MIC (Candida albicans [4])
C=C1[C@@H](OCCO)O[C@@H]2O[C@]3(C)CC[C@H]4[C@H](C)CC[C@@H]1[C@@]24OO3	inactive	inactive	3 µg/mL (≈ 9.19 µM)	–	–	–
C[C@H]1[C@@H](O[C@H]2CC[C@H](O)CC2)O[C@@H]2O[C@]3(C)CC[C@H]4[C@H](C)CC[C@@H]1[C@@]24OO3	inactive	inactive	1 µg/mL (≈ 2.61 µM)	–	–	–
C[C@H]1[C@@H](Oc2ccc(O)cc2)O[C@@H]2O[C@]3(C)CC[C@H]4[C@H](C)CC[C@@H]1[C@@]24OO3	inactive	inactive	0.087 µg/mL (≈ 0.231 µM)	–	–	–
C[C@H]1[C@@H](O[C@H]2CC[C@@H](O)CC2)O[C@@H]2O[C@]3(C)CC[C@H]4[C@H](C)CC[C@@H]1[C@@]24OO3	inactive	inactive	0.9 µg/mL (≈ 2.35 µM)	–	–	–
CC1=CO[C@@H]2O[C@]3(C)CC[C@H]4[C@H](C)CC[C@@H]1[C@@]24O3	inactive	inactive	6 µg/mL (≈ 24 µM)	30 µg/mL (≈ 120 µM)	–	–
C[C@H]1[C@@H](OCCCCO)O[C@@H]2O[C@]3(C)CC[C@H]4[C@H](C)CC[C@@H]1[C@@]24OO3	inactive	inactive	0.6 µg/mL (≈ 1.68 µM)	–	–	–
CO[C@@H]1O[C@@H]2O[C@]3(C)CC[C@H]4[C@H](C)CC[C@@H]([C@H]1C)[C@@]24OO3	inactive	inactive	1.5 µg/mL (≈ 5.03 µM)	–	–	–
C[C@H]1[C@@H](Oc2ccc(S)cc2)O[C@@H]2O[C@]3(C)CC[C@H]4[C@H](C)CC[C@@H]1[C@@]24OO3	inactive	inactive	0.31 µg/mL (≈ 0.79 µM)	–	–	–
CO[C@H]1O[C@@H]2OC3(C)CC[C@H]4[C@H](C)CC[C@@H]([C@H]1C)[C@@]24OO3 (single isomer, unassigned) [ARTEMETHER]	inactive	–	0.6 µg/mL (≈ 2.01 µM)	–	25 µg/mL (≈ 83.8 µM)	–
C=C1C(=O)O[C@@H]2OC3(C)CC[C@H]4[C@H](C)CC[C@@H]1[C@@]24OO3 (single isomer, unassigned) [ARTEMISITENE]	inactive	inactive	0.045 µg/mL (≈ 0.161 µM)	–	–	–
C[C@H]1[C@@H](O)O[C@@H]2OC3(C)CC[C@H]4[C@H](C)CC[C@@H]1[C@@]24OO3 (single isomer, unassigned) [ARTENIMOL]	inactive	–	0.09 µg/mL (≈ 0.317 µM)	9 µg/mL (≈ 31.7 µM)	12.5 µg/mL (≈ 44 µM)	–
CCO[C@@H]1O[C@@H]2O[C@]3(C)CC[C@H]4[C@H](C)CC[C@@H]([C@H]1C)[C@@]24OO3 [ALPHA-ARTEETHER]	inactive	–	0.045 µg/mL (≈ 0.144 µM)	3 µg/mL (≈ 9.6 µM)	1.56 µg/mL (≈ 4.99 µM)	–
C[C@@H]1[C@H](O)[C@@H](C)/C=C/C=C/C=C/C=C/C=C/C=C/C=C/[C@H](O[C@@H]2O[C@H](C)[C@@H](O)[C@H](N)[C@@H]2O)C[C@@H]2O[C@](O)(C[C@@H](O)C[C@@H](O)[C@H](O)CC[C@@H](O)C[C@@H](O)CC(=O)O[C@H]1C)C[C@H](O)[C@H]2C(=O)O [AMPHOTERICIN B]	–	–	0.35 µg/mL (≈ 0.379 µM)	0.1 µg/mL (≈ 0.108 µM)	0.625 µg/mL (≈ 0.676 µM)	0.15 µg/mL (≈ 0.162 µM)
CC1=CO[C@@H]2O[C@]3(C)CC[C@H]4[C@H](C)CC[C@@H]1[C@@]24OO3 [ANHYDRODIHYDROARTEMISININ]	–	–	0.045 µg/mL (≈ 0.169 µM)	7 µg/mL (≈ 26.3 µM)	0.195 µg/mL (≈ 0.732 µM)	50 µg/mL (≈ 188 µM)
C[C@@H]1CC[C@H]2[C@@H](C)C(=O)O[C@@H]3O[C@@]4(C)CC[C@@H]1[C@]32OO4 [ARTEMISININ]	–	–	2 µg/mL (≈ 7.08 µM)	8 µg/mL (≈ 28.3 µM)	50 µg/mL (≈ 177 µM)	50 µg/mL (≈ 177 µM)
CCO[C@H]1O[C@@H]2O[C@@]3(C)CC[C@H]4[C@H](C)CC[C@@H]([C@H]1C)[C@@]24OO3 [ARTEMOTIL]	–	–	0.085 µg/mL (≈ 0.272 µM)	15 µg/mL (≈ 48 µM)	3.13 µg/mL (≈ 10 µM)	50 µg/mL (≈ 160 µM)
